Test [1] can be described thus: Induction of microtubule depolymerization in rat A10 cells after 18 hrs by indirect immunofluorescence assay. The class given is cell-based. The procedure, abridged: (§1)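 A-10 cells were exposed to vehicle or compound for 18 h, fixed, and microtubules were visualized by indirect immunofluorescence. EC50 is the concentration causing about 50% microtubule loss, from at least three independent experiments.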

Another test has as its system MDA-MB-435. Briefly: Cytotoxicity against human MDA-MB-435 cells assessed as growth inhibition after 48 hrs by SRB assay. The format is functional, cell-based. As to conditions: MDA-MB-435, 48 h.
For test [2], the system named is A10. Briefly: Induction of microtubule depolymerization in rat A10 cells up to 40 uM after 18 hrs by indirect immunofluorescence assay. The format is cell-based. The procedure, abridged: as §1
Test [3] concerns A10. Description: Induction of microtubule depolymerization in rat A10 cells up to 10 uM after 18 hrs by indirect immunofluorescence assay. The class given is cell-based. The procedure, abridged: as §1
For the next test, the target named is Tubulin (Sus scrofa) (UniProt P02554+P02550). Description: Displacement of [3H]-colchicine from pig brain tubulin at 1 uM after 10 mins by scintillation counting analysis relative to control.

Molecules are shown by their SMILES. Active and inactive are the calls of the source. No cut-off for these calls is given here. Some results are limits rather than exact numbers.

Sequence of Tubulin (Sus scrofa) (P02550 whole entry, looked up): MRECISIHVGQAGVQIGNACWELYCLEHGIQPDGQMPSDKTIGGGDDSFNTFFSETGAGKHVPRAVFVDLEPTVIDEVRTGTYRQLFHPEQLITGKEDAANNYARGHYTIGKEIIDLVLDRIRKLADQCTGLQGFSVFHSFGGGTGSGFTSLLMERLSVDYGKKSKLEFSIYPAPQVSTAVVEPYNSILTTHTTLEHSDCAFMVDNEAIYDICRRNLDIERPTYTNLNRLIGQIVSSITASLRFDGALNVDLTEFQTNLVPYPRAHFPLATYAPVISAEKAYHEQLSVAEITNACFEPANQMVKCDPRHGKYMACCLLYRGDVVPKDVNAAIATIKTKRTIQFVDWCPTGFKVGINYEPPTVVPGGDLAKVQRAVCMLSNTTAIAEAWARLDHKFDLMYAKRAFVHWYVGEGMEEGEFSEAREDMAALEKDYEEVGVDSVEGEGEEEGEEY
Sequence of Tubulin (Sus scrofa) (P02554 whole entry, looked up): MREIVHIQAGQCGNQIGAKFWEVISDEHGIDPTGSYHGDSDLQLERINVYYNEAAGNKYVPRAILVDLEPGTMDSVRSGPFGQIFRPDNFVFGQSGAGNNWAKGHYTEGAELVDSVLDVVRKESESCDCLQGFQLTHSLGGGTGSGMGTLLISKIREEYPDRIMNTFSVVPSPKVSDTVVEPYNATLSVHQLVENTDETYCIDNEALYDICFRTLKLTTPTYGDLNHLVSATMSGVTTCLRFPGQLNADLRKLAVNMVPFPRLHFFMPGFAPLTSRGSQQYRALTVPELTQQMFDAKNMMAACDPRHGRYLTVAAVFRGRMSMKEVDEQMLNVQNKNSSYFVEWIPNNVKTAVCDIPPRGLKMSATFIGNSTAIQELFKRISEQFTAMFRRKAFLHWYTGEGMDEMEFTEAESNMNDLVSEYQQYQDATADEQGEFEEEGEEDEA

As for `CCOc1ccc(N(C)c2ncnc3c2CCC3)cc1`, the EC50 in test [1] worked out at 730 nM. Further, the IC50 with MDA-MB-435 amounted to 48.7 nM. Taken in the same sequence, the figures for `CSc1ccc(N(C)c2ncnc3c2CCC3)cc1` were 675 nM and 42.8 nM. Taken in the same sequence, the figures for `COc1ccc(N(C)c2nc(N)nc3c2CCC3)cc1` were 110 nM and 16.7 nM.

As for `Cc1nc2c(c(N(C)c3ccc(Cl)cc3)n1)CC(C)C2` (racemic), the outcome with A10 [2] was inactive. Besides, in the test on MDA-MB-435, the IC50 is 2300 nM. Turning to `COc1ccc(N(C)c2nc(C)nc3c2C(C)CC3)cc1` (racemic), the EC50 in test [1] is 47 nM. Also, the IC50 in the test with MDA-MB-435 amounted to 18.8 nM.

Take `CSc1ccc(N(C)c2nc(C)nc3c2CC(C)C3)cc1` (racemic): in test [1], the EC50 is 64 nM. Also, in the test with MDA-MB-435, the IC50 was found to be 15.6 nM. Regarding `COc1ccccc1N(C)c1nc(N)nc2c1CCC2`, in the test with A10 [3], the outcome was inactive. Also, the IC50 with MDA-MB-435 was over 1000 nM. On to `CN(c1ccc(Cl)cc1)c1ncnc2c1CCC2`, for which the result with A10 [3] was inactive. `COc1ccc(Nc2nc(N)nc3c2CC(C)C3)cc1` (racemic): in the test on A10 [2], the result was inactive. In addition, in the test with MDA-MB-435, the IC50 is over 10000 nM. For the compound `COc1ccc(/C=C\c2cc(OC)c(OC)c(OC)c2)cc1O` [COMBRETASTATIN A4], the inhibition on Tubulin (Sus scrofa) was determined as 80%. Also, a half-maximal response in test [1] (EC50) required 7 nM.

Turning to `COc1cccc(N(C)c2nc(N)nc3c2CCC3)c1`, the result in the test on A10 [3] was inactive. For the same compound, the IC50 in the test on MDA-MB-435 was over 1000 nM. In turn, `Cc1ccc(N(C)c2nc(C)nc3c2CCC3)cc1` had an EC50 in test [1] of 10500 nM. Further, the IC50 in the test on MDA-MB-435 stood at 360 nM. On to `Cc1nc2c(c(N(C)c3cccc(Br)c3)n1)CC(C)C2` (racemic), for which, in test [1], the EC50 came out at 15000 nM. The IC50 in the test with MDA-MB-435 worked out at 1500 nM.

In test [1], `COc1ccc(N(C)c2ncnc3c2CCC3)cc1` displayed an EC50 of 655 nM. Moreover, the IC50 with MDA-MB-435 was found to be 43 nM.

`CCOc1ccc(N(C)c2nc(C)nc3c2CCC3)cc1` displayed an EC50 in test [1] of 64 nM. Moreover, the IC50 in the test with MDA-MB-435 was determined as 15.1 nM.

For `C=CC1Cc2nc(N)nc(N(C)c3ccc(OC)cc3)c2C1` (racemic), the EC50 in test [1] was found to be 899 nM. Further, in the test with MDA-MB-435, the IC50 worked out at 205 nM. Regarding `Cc1ccc(N(C)c2ncnc3c2CCC3)cc1`, the outcome in the test with A10 [3] was inactive. Compound `CCOc1ccc(N(C)c2nc(N)nc3c2CCC3)cc1` came in with an EC50 in test [1] of 148 nM. Also, the IC50 in the test with MDA-MB-435 came to 20.3 nM.

For the compound `COc1ccc(N(C)c2nc(N)nc3c2CC(C)C3)cc1` (racemic), in test [1], a half-maximal effect (EC50) was put at 143 nM. The IC50 in the test with MDA-MB-435 was found to be 29.9 nM.

Regarding `C=CC1Cc2nc(C)nc(N(C)c3ccc(OC)cc3)c2C1` (racemic), a half-maximal response in test [1] (EC50) required 140 nM. In addition, the IC50 in the test on MDA-MB-435 was 73.2 nM.

The values are drawn from ChEMBL document CHEMBL2424583, “Structure-activity relationship and in vitro and in vivo evaluation of the potent cytotoxic anti-microtubule agent N-(4-methoxyphenyl)-N,2,6-trimethyl-6,7-dihydro-5H-cyclopenta[d]pyrimidin-4-aminium chloride and its analogues as antitumor agents” (J Med Chem, 2013).
